Shown are actives, neighbours in structure and some others; about 1.5% of the full set was active somewhere.
CCR6 antag – CCR6 receptor antagonists, primary screen, cell-based, CHO-K1, luminescence, beta-arrestin, uHTS | C-C chemokine receptor type 6 (Homo sapiens), P51684 | CHO-K1 CCR6 PathHunter beta-arrestin, CCL20-stimulated | inhibition, % at 20 µM | actives 0.49% (n = 340,000) | AID 493098, 2011;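 active means compounds whose inhibition of the agonist-driven luminescence signal at 20 µM reaches about 50%, limit read from the data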;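 further: cells stimulated with CCL20 at 14 nM final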
CXCR6 inh – CXCR6 receptor inhibitors, primary screen, cell-based, beta-arrestin, luminescence, CHO-K1 PathHunter, 1536-well; actives 0.36% (n = 360,000); inhibition, % at 20 µM; in the data active means inhibition above about 34%, passing the limit was not always enough;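 further: antagonist mode with CXCL16 agonist at 10 nM final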
APJ antag – antagonists of human apelin receptor APJ, primary screen, CHO-K1 cells, beta-arrestin complementation, luminescence | inhibition, % at 20 µM | actives 0.32% (n = 330,000) | AID 2521, 2010;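 active means inhibition above about 40% at 20 µM, limit read from the data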;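 further: cells challenged with 10 nM apelin-13 agonist together with compound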
Target sequence (P35414 whole entry, looked up): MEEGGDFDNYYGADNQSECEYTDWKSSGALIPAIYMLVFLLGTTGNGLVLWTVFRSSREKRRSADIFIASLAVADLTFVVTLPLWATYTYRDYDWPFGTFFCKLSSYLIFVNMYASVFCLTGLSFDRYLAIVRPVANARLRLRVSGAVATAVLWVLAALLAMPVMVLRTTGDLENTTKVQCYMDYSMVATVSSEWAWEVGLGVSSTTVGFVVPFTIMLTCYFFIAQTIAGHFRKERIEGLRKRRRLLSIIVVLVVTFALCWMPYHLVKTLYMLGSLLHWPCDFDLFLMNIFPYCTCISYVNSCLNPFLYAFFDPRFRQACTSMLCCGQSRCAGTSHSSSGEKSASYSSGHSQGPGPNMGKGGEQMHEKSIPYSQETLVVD
APJ ag – agonists of human apelin receptor APJ, primary screen, CHO-K1 cells, PathHunter beta-arrestin, luminescence | P35414 | 0% DMSO wells, 100% apelin | activation, % at 20 µM | actives 0.11% (n = 330,000);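 active means activation more than six SD over the plate average, tested at 20 µM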
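Material: engineered CHO-K1 APJ arrestin reporter cells; amount: 1000 CHO-K1 reporter cells seeded per well; incubation: compound stimulation 90 min at 25 °C, detection 60 min; signal: luminescent beta-gal fragment complementation, chemiluminescent substrate; read-out basis: APJ agonist activity; controls: DMSO-only wells as negative, 10 nM Apelin-13 as positive control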
EBI2 antag – EBI2 receptor antagonists, beta-arrestin recruitment, primary screen, cell-based, luminescence, 7a,25-OHC stimulation, uHTS | G-protein coupled receptor 183 (Homo sapiens), P32249 | 7a,25-OHC stimulated | inhibition, % at 5 µM | actives 0.81% (n = 360,000); in the data active means inhibition above about 38%;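 further: enzyme fragment complementation signal reports receptor beta-arrestin coupling in cells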
A number is an active result; - = inactive; . = no result shown.

SMILES	CCR6 antag	CXCR6 inh	APJ antag	APJ ag	EBI2 antag
COc1ccc(NC(=S)NC(NC(=O)c2ccc(Cl)cc2Cl)C(Cl)(Cl)Cl)c([N+](=O)[O-])c1 (stereo not drawn)	-	33	-	-	-
O=C(NCc1nc2ccccc2[nH]1)C1=C[C@H](c2ccc(C(F)(F)F)cc2)C[C@H](OCCCCO)O1	-	-	-	-	-
COc1ccc(C(=O)N/C(N)=N/c2nc3ccccc3o2)cc1	-	-	-	-	-
Cc1ccc(N=C2C(=O)Nc3ccccc32)cc1C	52	-	-	-	-
COc1c(O)c(O)c2oc(-c3ccccc3)cc(=O)c2c1OC	-	-	-	-	-
Cc1ccnc(NC(=O)c2oc3ccccc3c2C)c1	-	-	-	-	-
CCC1=NN(C(=O)c2ccc(Cl)cc2)C(O)(c2ccc(C)cc2)C1 (stereo not drawn)	64	-	-	-	-
O=C(C(Cc1ccccc1)N1C(=O)C2C3C=CC(C3)C2C1=O)N1CCCCC1 (stereo not drawn)	108.1	-	-	-	-
CS(=O)(=O)c1ncc(Cl)c(C(=O)Nc2ccc3ccccc3c2)n1	81.4	69.7	.	.	56.9
c1ccc2c(C(c3nnnn3-c3ccc4c(c3)OCCO4)N3CCCC3)ccnc2c1 (stereo not drawn)	.	-	.	.	-
Cc1ccc(C23CC4CC(CC(C(=O)N5CCOCC5)(C4)C2)C3)cc1	-	-	-	-	-
Cc1ccc(Nc2c([N+](=O)[O-])ccc3c2=NC2(CCCCC2)N=3)cc1	-	-	-	-	62
C=CCN1C(=O)/C(=C/c2ccc(OC(C)=O)c(OCC)c2[N+](=O)[O-])SC1=S	54	42	.	.	-
COc1ccccc1/C=C/c1ccc2cccc(O)c2n1	63	-	-	-	-
Cc1cc(C)c(S(=O)(=O)ON2C(=O)c3ccccc3C2=O)cc1C	67	-	-	-	-
Cc1ccc(S(=O)(=O)N2CCN(C(=O)C(O)c3ccccc3)CC2)cc1 (stereo not drawn)	.	.	.	.	-
CCN(CC)C(=O)Cn1cc(C(=O)C(=O)Nc2ccc3c(c2)OCO3)c2ccccc21	.	-	.	.	-
Cc1ccc(C2C3CSCC=C3C(C#N)=C(N)C2(C#N)C#N)cc1 (stereo not drawn)	52.4	-	-	-	-
CN(c1ccccc1)S(=O)(=O)c1cccc(C(=O)NCCc2c[nH]c3ccccc23)c1	-	-	-	-	48
Fc1ccc(-c2nc3c4ccccc4ccn3c2Cc2ccccc2)cc1	.	-	.	.	-
CC(C)(C)c1ccc(CN2N=Nc3ccccc3S2(=O)=O)cc1	64	49	-	-	-
CC(C)(C=O)C1=CC(=O)c2ccccc2C1=O	103	100	.	.	-
COC(=O)C1=C(CN2CCN(C)CC2)NC(=O)NC1c1cc(C)ccc1C (stereo not drawn)	-	-	-	-	-
COc1ccc(Cl)cc1NC(=O)CSc1nc(Nc2ccccc2)nc(N2CCOCC2)n1	-	-	-	-	-
NS(=O)(=O)c1ccc(NC2=CC(c3ccc([N+](=O)[O-])cc3)N(c3ccc(S(N)(=O)=O)cc3)C2=O)cc1 (stereo not drawn)	50	60	-	-	-
SMILES	CCR6 antag	CXCR6 inh	APJ antag	APJ ag	EBI2 antag
CCOC(=O)/C(=C\c1ccc(OC(F)F)cc1)C1=Nn2c(nnc2-c2ccc(Cl)cc2)SC1	-	-	.	.	54
O=C(N/N=C1\C/C(=N\NC(=O)c2ccncc2)c2ccccc21)c1ccncc1	56	-	-	-	-
CCCC1CCc2c(c3ccccc3[nH]c2=O)O1 (stereo not drawn)	-	-	-	-	-
COc1cc(/C=N/N=C2/C(=O)Nc3ccccc32)cc(OC)c1O	61	-	-	-	-
Cc1nc(C)c(-c2csc(Nc3ccc(C(=O)O)c(O)c3)n2)s1	-	-	-	-	-
COc1cc2nc(CN3CCN(C(c4ccccc4)c4ccccc4)CC3)[nH]c(=O)c2cc1OC	.	.	-	-	.
CCOc1ccc(CCNC(=O)C2CSC3(C)CCC(=O)N23)cc1OCC (stereo not drawn)	-	-	-	-	-
O=C(OCn1ncc(Cl)c(Cl)c1=O)c1cccc(C(F)(F)F)c1	59	50	-	-	52
C=CCNc1nc(Cl)nc(Nc2ccc(OCC)cc2)n1	-	-	-	-	-
Cc1cc(C)nc(N/N=C/c2ccccc2OCc2ccc(Br)cc2)n1	-	-	-	-	-
CCOC(=O)[C@]12CCCC=C1N(Cc1ccc3c(c1)OCO3)C(=O)[C@H](CC(=O)NCCc1ccccc1OC)C2	.	-	.	.	-
CC(=O)c1cn(S(=O)(=O)c2ccccc2)c2ccccc12	-	-	-	-	-
Cc1ccc([C@H]2N[C@]3(CCCN(Cc4ccc(F)cc4)C3=O)[C@H]3C(=O)N(Cc4ccccc4)C(=O)[C@@H]23)cc1	.	-	.	.	-
O=C1/C(=C\c2ccc(O)cc2)SC(=S)N1/N=C/c1ccc(O)cc1	66	47	-	-	-
O=C(C[C@@H]1CC[C@@H]2[C@H](COC[C@H](O)CN2CCC(F)(F)F)O1)NCc1ccc2c(c1)OCO2	.	.	.	.	-
O=C1/C(=C/c2ccc(O)c(O)c2)SC(=S)N1Nc1ccccc1	61	51	.	.	-
O=C(Nc1ccc(O)cc1)c1ccc2c(c1)C(=O)N(Cc1cccnc1)C2=O	-	-	-	-	-
COc1ccc(Cl)cc1/C=C/c1ccc2cccc(O)c2n1	-	-	-	-	-
O=C(Nc1cccc(Oc2ccccc2)c1)C1Cc2c(-c3ccccc3)ccnc2O1 (stereo not drawn)	.	-	.	.	-
Cc1c2ccccc2nc2ccccc12	-	-	-	-	-
Cc1ccc(N/C(N)=N/c2nc(C)cc(N3CCCCC3)n2)c(C)c1	-	-	-	28	-
Nc1c(S(=O)(=O)c2cccs2)c2nc3ccccc3nc2n1/N=C/c1cccc(O)c1	-	-	-	-	58
Nc1nn(S(=O)(=O)c2ccccc2)cc1-c1ccc([N+](=O)[O-])cc1	-	-	-	9.9	-
Cc1c(C(=O)NCc2ccc(C(F)(F)F)cc2)sc(=O)n1Cc1ccc(S(=O)(=O)N(C)C)cc1	.	-	.	.	-
CC(C)SC1=NC(C)(C)C=C(/C=C/c2ccc(Cl)cc2Cl)N1	51	-	-	-	-
SMILES	CCR6 antag	CXCR6 inh	APJ antag	APJ ag	EBI2 antag
CCOC(=O)C1(C)CCCN(C(=O)c2ccc(C)c(F)c2)C1 (stereo not drawn)	.	-	.	.	-
COc1ccccc1-c1cnc(C(O)c2ccc(Cl)c(Cl)c2)[nH]1 (stereo not drawn)	.	-	.	.	-
O=[N+]([O-])c1ccc(O)c(/C=N\N=C2c3ccccc3-c3ccccc32)c1	56	-	-	-	-
O=C(NCCc1ccccc1Cl)c1cc(COc2ccc(F)cc2F)on1	-	-	-	-	57
CC(C)SC1=NC(C)(C)C=C(/C=C/c2c(Cl)cccc2Cl)N1	52	-	-	-	-
COc1ccc(OCC(=O)N/N=C(\C)c2ccc(-n3ccnc3)cc2)cc1	-	-	-	-	-

Screening results as filed in PubChem BioAssay.
